Measured values: ChEMBL document CHEMBL1131460, “2-substituted (2SR)-2-amino-2-((1SR,2SR)-2-carboxycycloprop-1-yl)glycines as potent and selective antagonists of group II metabotropic glutamate receptors. 2. Effects of aromatic substitution, pharmacological characterization, and bioavailability” (J Med Chem, 1998)

Tests used:
[1] = Maximum concentration achieved in rat plasma when administered intravenously at a dose of 10 mg/kg; format: ADME, organism-based; design: dose 10 mg/kg, route intravenous; conditions: iv
In short: (§1)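 Male Fischer 344 rats dosed iv or ip at 10 mg/kg, or orally at 10 or 100 mg/kg; five rats per route and dose. Blood and brain taken from one rat per time point (0.25, 0.5, 1, 2, 4 h after iv/ip; 0.5, 1, 2, 4, 6 h after po). Plasma and brain homogenates derivatized, extracted, assayed by negative-ion chemical ionization GCMS (LOQ 100 pg/mL plasma, 1 ng/g brain).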

[2] = Plasma concentration after 2 hr at a dose of 10 mg/kg when administered intravenously; conditions: iv
[3] = Half-life in rat plasma when administered perorally at a dose of 10 mg/kg; format: ADME, organism-based; design: dose 10 mg/kg, route oral; conditions: po
In short: (§2)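 Male Fischer 344 rats were dosed at 10 mg/kg iv, 10 mg/kg ip, or 10 or 100 mg/kg po, with five rats per route and dose. One rat was sampled for blood and brain at each time: 0.25, 0.5, 1, 2 and 4 h after iv/ip, and 0.5, 1, 2, 4 and 6 h after po. Plasma and brain homogenates were derivatized, extracted and quantified by negative-ion chemical ionization GCMS (LOQ 100 pg/mL plasma, 1 ng/g brain).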

Rattus norvegicus [4] = test: Area under curve was evaluated in rat plasma when administered intraperitoneally at a dose of 10 mg/kg for 4 or 6 hours; format: ADME, organism-based; design: dose 10 mg/kg, route intraperitoneal; conditions: in vivo, ip; in short: as §2
[5] = Plasma concentration after 0.5 hr at a dose of 100 mg/kg when administered perorally; conditions: po
[6] = Time of maximum concentration achieved in rat brain when administered intraperitoneally at a dose of 10 mg/kg; format: ADME, organism-based; design: dose 10 mg/kg, route intraperitoneal; conditions: ip; in short: as §1
[7] = Brain concentration after 1 hr at a dose of 10 mg/kg when administered perorally; conditions: po
[8] = Brain concentration after 4 hr at a dose of 10 mg/kg when administered intraperitoneally; conditions: ip
[9] = Bioavailability in rat (dose 10 mg/kg p.o.); format: ADME, organism-based; conditions: in vivo, po
in vivo [10] = conditions: brain, iv, 10 mg/kg
[11] = Brain concentration after 1 hr at a dose of 10 mg/kg when administered intraperitoneally; conditions: ip
[12] = Half-life in rat plasma when administered intraperitoneally at a dose of 10 mg/kg; format: ADME, organism-based; design: dose 10 mg/kg, route intraperitoneal; conditions: ip; in short: as §2
[13] = Brain concentration after 6 hr at a dose of 100 mg/kg when administered perorally; conditions: po
[14] = Binding affinity for Group II Metabotropic glutamate receptor was measured using [3H]glutamate in rat forebrain membranes; format: cell membranes, Membrane
In short: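 ACPD-sensitive [³H]glutamate binding to group II mGluRs in rat forebrain membranes, reported as IC50. Most values are single-point determinations; others are averages of two or three determinations. Values in parentheses are percent radioligand displacement at 1 μM.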

[15] = Time of maximum concentration achieved in rat plasma when administered intraperitoneally at a dose of 10 mg/kg; format: ADME, organism-based; design: dose 10 mg/kg, route intraperitoneal; conditions: ip; in short: as §1
[16] = Plasma concentration after 2 hr at a dose of 10 mg/kg when administered intraperitoneally; conditions: ip
[17] = Volume of distribution in rat plasma when administered intraperitoneally at a dose of 10 mg/kg; conditions: ip
[18] = Maximum concentration achieved in rat plasma when administered perorally at a dose of 10 mg/kg; format: ADME, organism-based; design: dose 10 mg/kg, route oral; conditions: po; in short: as §1
[19] = Maximum concentration achieved in rat brain when administered intraperitoneally at a dose of 10 mg/kg; format: ADME, organism-based; design: dose 10 mg/kg, route intraperitoneal; conditions: ip; in short: as §1
[20] = Clearance rate in rat plasma when administered intravenously at a dose of 10 mg/kg; format: ADME, organism-based; design: dose 10 mg/kg, route intravenous; conditions: iv, read-out: Clp (converted); in short: as §2
[21] = Maximum concentration achieved in rat brain when administered perorally at a dose of 10 mg/kg; format: ADME, organism-based; design: dose 10 mg/kg, route oral; conditions: po; in short: as §1
[22] = Brain concentration after 2 hr at a dose of 10 mg/kg when administered intraperitoneally; conditions: ip
Rattus norvegicus [23] = test: Bioavailability was evaluated in rat plasma when administered intravenously at a dose of 10 mg/kg; <Tr>; format: ADME, organism-based; conditions: in vivo, iv
Rattus norvegicus [24] = test: Area under curve was evaluated in rat plasma when administered perorally at a dose of 100 mg/kg for 4 or 6 hours; format: ADME, organism-based; design: dose 100 mg/kg, route oral; conditions: in vivo, po; in short: as §2
[25] = Half-life in rat plasma when administered perorally at a dose of 100 mg/kg; format: ADME, organism-based; design: dose 100 mg/kg, route oral; conditions: po; in short: as §1
[26] = Maximum concentration achieved in rat brain when administered perorally at a dose of 100 mg/kg; format: ADME, organism-based; design: dose 100 mg/kg, route oral; conditions: po; in short: as §1
Rattus norvegicus [27] = test: Area under curve was evaluated in rat brain when administered perorally at a dose of 10 mg/kg for 4 or 6 hours; format: ADME, organism-based; design: dose 10 mg/kg, route oral; conditions: in vivo, po
[28] = Plasma concentration after 0.5 hr at a dose of 10 mg/kg when administered perorally; conditions: po
[29] = Brain concentration after 0.5 hr at a dose of 10 mg/kg when administered intravenously; conditions: iv
[30] = Plasma concentration after 4 hr at a dose of 10 mg/kg when administered intraperitoneally; conditions: ip
[31] = Time of maximum concentration achieved in rat plasma when administered perorally at a dose of 100 mg/kg; format: ADME, organism-based; design: dose 100 mg/kg, route oral; conditions: po; in short: as §1
[32] = Time of maximum concentration achieved in rat plasma when administered intravenously at a dose of 10 mg/kg; format: ADME, organism-based; design: dose 10 mg/kg, route intravenous; conditions: iv; in short: as §1
in vivo [33] = conditions: plasma, iv, 10 mg/kg
in vivo [34] = conditions: brain, iv, 10 mg/kg; remark: listed apart in the source
in vivo [35] = conditions: brain, ip, 10 mg/kg
[36] = Brain concentration after 0.5 hr at a dose of 10 mg/kg when administered perorally; conditions: po
[37] = Plasma concentration after 1 hr at a dose of 10 mg/kg when administered perorally; conditions: po
[38] = Time of maximum concentration achieved in rat brain when administered perorally at a dose of 100 mg/kg; format: ADME, organism-based; design: dose 100 mg/kg, route oral; conditions: po; in short: as §1
[39] = Plasma concentration after 1 hr at a dose of 100 mg/kg when administered perorally; conditions: po
Rattus norvegicus [40] = test: Area under curve was evaluated in rat plasma when administered perorally at a dose of 10 mg/kg for infinite hours; format: ADME, organism-based; design: time infinity, dose 10 mg/kg, route oral; conditions: in vivo, po; in short: as §2
[41] = Half-life in rat brain when administered intraperitoneally at a dose of 10 mg/kg; format: ADME, organism-based; design: dose 10 mg/kg, route intraperitoneal; conditions: ip
[42] = Brain concentration after 2 hr at a dose of 100 mg/kg when administered perorally; conditions: po
Rattus norvegicus [43] = test: Area under curve was evaluated in rat brain when administered intravenously at a dose of 10 mg/kg for 4 or 6 hours; format: ADME, organism-based; design: dose 10 mg/kg, route intravenous; conditions: in vivo, iv
[44] = Time of maximum concentration achieved in rat brain when administered perorally at a dose of 10 mg/kg; format: ADME, organism-based; design: dose 10 mg/kg, route oral; conditions: po; in short: as §1
[45] = Plasma concentration after 4 hr at a dose of 10 mg/kg when administered perorally; conditions: po
Rattus norvegicus [46] = test: Area under curve was evaluated in rat plasma when administered intravenously at a dose of 10 mg/kg for 4 or 6 hours; format: ADME, organism-based; design: dose 10 mg/kg, route intravenous; conditions: in vivo, iv; in short: as §2
Rattus norvegicus [47] = test: Area under curve was evaluated in rat plasma when administered intravenously at a dose of 10 mg/kg for infinite hours; format: ADME, organism-based; design: time infinity, dose 10 mg/kg, route intravenous; conditions: in vivo, iv; in short: as §2
[48] = Clearance rate in rat plasma when administered intraperitoneally at a dose of 10 mg/kg; format: ADME, organism-based; design: dose 10 mg/kg, route intraperitoneal; conditions: ip, read-out: Clp (converted); in short: as §2

N[C@](CC1c2ccccc2Oc2ccccc21)(C(=O)O)[C@H]1C[C@@H]1C(=O)O
Cmax [1]: 12000 ng/mL | concentration at 2 h [2]: 845 ng/mL | half-life [3]: 2.64 h | AUC (Rattus norvegicus [4]): 12700 ng·h/mL | concentration at 0.5 h [5]: 197 ng/mL | Tmax [6]: 0.5 h | concentration at 1 h [7]: 2.1 ng/g | concentration at 4 h [8]: 149 ng/g | F [9]: 2% | bioavailability [9]: 3.4% | concentration at 0.25 h (in vivo [10]): 234 ng/g | concentration at 1 h [11]: 235 ng/g | half-life [12]: 0.44 h | concentration at 6 h [13]: 29.6 ng/g | IC50 [14]: 2.9 nM | Tmax [15]: 0.25 h | concentration at 2 h [16]: 1120 ng/mL | Vd [17]: 0.49 L/kg | Cmax [18]: 64.1 ng/mL | Cmax [19]: 246 ng/g | clearance [20]: 19.8 mL/min/kg | Cmax [21]: 7.4 ng/g | concentration at 2 h [22]: 202 ng/g | Bioavailabiility (Rattus norvegicus [23]): <Tr> | AUC (Rattus norvegicus [24]): 1380 ng·h/mL | half-life [25]: 1.94 h | Cmax [26]: 30 ng/g | AUC (Rattus norvegicus [27]): 26.4 ng·h/mL | concentration at 0.5 h [28]: 64.1 ng/mL | concentration at 0.5 h [29]: 243 ng/g | concentration at 4 h [30]: 39.9 ng/mL | Tmax [31]: 1 h | Tmax [32]: 0.25 h | concentration at 0.25 h (in vivo [33]): 12000 ng/mL | concentration at 1 h (in vivo [34]): 188 ng/g | concentration at 0.25 h (in vivo [35]): 211 ng/g | concentration at 0.5 h [36]: 1.7 ng/g | concentration at 1 h [37]: 48.3 ng/mL | Tmax [38]: 6 h | concentration at 1 h [39]: 475 ng/mL | AUC (Rattus norvegicus [40]): 284 ng·h/mL | half-life [41]: 4.75 h | concentration at 2 h [42]: 23.9 ng/g | AUC (Rattus norvegicus [43]): 701 ng·h/mL | Tmax [44]: 4 h | concentration at 4 h [45]: 28.3 ng/mL | AUC (Rattus norvegicus [46]): 8370 ng·h/mL | AUC (Rattus norvegicus [47]): 8400 ng·h/mL | CL/F [48]: 13 mL/min/kg
